Reference: article PMC3128788 (Nuclear medicine and biology, 2011)
Where “and” joins values, the source holds several entries; their conditions need not be identical. Identical values can stand only once.

Columns and labels:
[1] = biological target: human D3 dopamine receptors expressed in HEK 293 cells (Homo sapiens, UniProt P35462); experiment: Dopamine receptor filtration binding assay, [125I]-IABN competition, D3; settings: for D3 (Ki): mean Ki ± S.E.M., [125I]-IABN, HEK 293 membranes, unit printed in b5 only
Sequence of human D3 dopamine receptors expressed in HEK 293 cells (P35462 whole entry): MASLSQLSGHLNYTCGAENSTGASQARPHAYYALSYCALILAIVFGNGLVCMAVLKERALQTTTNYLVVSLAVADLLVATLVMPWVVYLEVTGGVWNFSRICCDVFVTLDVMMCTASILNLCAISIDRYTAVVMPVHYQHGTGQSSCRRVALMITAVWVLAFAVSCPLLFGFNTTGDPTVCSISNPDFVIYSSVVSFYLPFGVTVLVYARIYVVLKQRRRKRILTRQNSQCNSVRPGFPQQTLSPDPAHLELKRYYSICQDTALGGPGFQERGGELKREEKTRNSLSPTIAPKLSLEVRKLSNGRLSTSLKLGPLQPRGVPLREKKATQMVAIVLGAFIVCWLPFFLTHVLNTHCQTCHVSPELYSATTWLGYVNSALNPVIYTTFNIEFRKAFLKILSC

[2] = biological target: D2 dopamine receptors (transfected HEK cells) (Homo sapiens, UniProt P14416); experiment: Whole cell forskolin-dependent adenylyl cyclase inhibition assay, D2; format: cell-based; settings: intrinsic activity
Sequence of D2 dopamine receptors (transfected HEK cells) (P14416 whole entry): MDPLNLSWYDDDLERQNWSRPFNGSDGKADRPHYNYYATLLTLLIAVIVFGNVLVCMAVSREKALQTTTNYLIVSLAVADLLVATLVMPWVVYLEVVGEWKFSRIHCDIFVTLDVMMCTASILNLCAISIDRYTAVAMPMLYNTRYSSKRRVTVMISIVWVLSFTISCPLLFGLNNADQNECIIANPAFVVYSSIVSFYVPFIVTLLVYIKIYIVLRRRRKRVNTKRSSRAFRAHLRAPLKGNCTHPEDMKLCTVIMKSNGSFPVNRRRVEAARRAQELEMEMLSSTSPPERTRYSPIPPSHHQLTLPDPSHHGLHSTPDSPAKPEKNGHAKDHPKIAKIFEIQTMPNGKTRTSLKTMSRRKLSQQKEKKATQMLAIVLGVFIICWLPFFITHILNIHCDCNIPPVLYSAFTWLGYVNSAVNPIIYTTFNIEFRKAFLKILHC
Method in brief: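 Transfected HEK cells were prelabelled with 2,8-3H-adenine in serum-free medium for 75 min at 37 °C. They were then incubated with test compound in serum-free medium containing 0.1 mM 3-isobutyl-1-methylxanthine for 20 min at 37 °C. The reaction was stopped with a solution of 10% trichloroacetic acid and 1 mM cyclic AMP, and accumulated 3H-cyclic AMP was measured.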

[3] = biological target: D3 dopamine receptors (transfected HEK cells) (Homo sapiens, UniProt P35462); experiment: Whole cell forskolin-dependent adenylyl cyclase inhibition assay, D3; format: cell-based; settings: for Functional classification at D3 dopamine receptors: compared to quinpirole; for %IA D3: intrinsic activity, compared to the full agonist quinpirole
Sequence of D3 dopamine receptors (transfected HEK cells) (P35462 whole entry): as the sequence (P35462 whole entry) above

D3 (Ki) [1]	%IA D2 [2] [%]	Functional classification at D3 dopamine receptors [3]	D2:D3 selectivity ratio ([1]; selectivity for D3 versus D2 receptors)	%IA D3 [3]	SMILES
subnanomolar	34 ± 3	weak partial agonist/antagonist	–	–	COc1ccccc1N1CCN(CCCCNC(=O)c2ccc(N(C)C)cc2)CC1 [Compound 6, 4-(dimethylamino)-N-(4-(4-(2-methoxyphenyl)piperazin-1-yl)butyl)benzamide]
subnanomolar	35 ± 1	–	–	–	COc1ccccc1N1CCN(CCCCNC(=O)c2ccc(CCF)cc2)CC1 [Compound 7, 4-(2-fluoroethyl)-N-(4-(4-(2-methoxyphenyl)piperazin-1-yl)butyl)benzamide]
subnanomolar	66.3 ± 1	partial agonist	23	64.5 ± 8.3% and 64.5 ± 8%	CN(C)c1ccc(C(=O)NCCCCN2CCN(c3ccccc3OCCF)CC2)cc1 [Compound 8, 4-(dimethylamino)-N-(4-(4-(2-(2-fluoroethoxy)phenyl)piperazin-1-yl)butyl)benzamide]
–	29.3 ± 7.3	weak partial agonist	–	34.4 ± 1.7%	O=C(NCCCCN1CCN(c2ccccc2OCCF)CC1)c1ccc(-c2ccsc2)cc1 [Compound 9, N-(4-(4-(2-(2-fluoroethoxy)phenyl)piperazin-1-yl)butyl)-4-(thiophen-3-yl)benzamide]
